KCNQ1 act = potentiators or activators of KCNQ1 channel, primary screen, cell-based, thallium flux, high-throughput; Potassium voltage-gated channel subfamily KQT member 1 (Homo sapiens), P51787; actives 0.35% (n = 310,000); CHO-K1 KCNQ1, thallium flux FluxOR fluorescence; stronger effect = higher value; B-score at 10 µM;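 active = fluorescence ratio B-score, a plate-corrected score, at least three library SD, with initial intensity B-score within 5 SD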
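Doses: Single concentration per compound, DMSO matched to controls | Test system: KCNQ1-transfected CHO-K1 cells | Timing: 90 min dye loading and 20 min compound exposure, both at room temperature | Measured by: Kinetic FluxOR thallium fluorescence, 10-s 1-Hz baseline, 110-s post-stimulus read | Medium: Assay buffer with matched DMSO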
KCNQ1 inh = inhibitors of human KCNQ1 channel, primary screen, cell-based, thallium flux, high-throughput; Potassium voltage-gated channel subfamily KQT member 1 (Homo sapiens), P51787; CHO-K1 KCNQ1, FluxOR thallium flux fluorescence; stronger effect = higher value; B-score at 10 µM; actives 1.3% (n = 310,000); AID 2642, 2010;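 active = compounds whose thallium flux B-score, printed positive for inhibition, exceeds three library SD while starting fluorescence stays within three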;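 also: channel opened by potassium depolarization with thallium stimulus after 20 min compound exposure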
Kir21 inh = inhibitors of mouse Kir2.1 inward-rectifier potassium channel; AID 1672, 2009; HEK293-Kir2.1, FluxOR thallium flux fluorescence; stronger effect = lower value; actives 0.85% (n = 310,000); Inward rectifier potassium channel 2 (Mus musculus), P35561; B-score at 10 µM;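 active = fluorescence ratio B-score at or below minus 3 SD of library scores, with starting-brightness B-score within 2 SD, cut at about -4.2 in these data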;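 also: channel flux triggered by added potassium and thallium sulfate stimulus; B-score of peak minus minimum fluorescence over baseline after thallium stimulus; more negative B-score means stronger Kir2.1 block with less thallium influx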
Target sequence (P35561 whole entry, looked up): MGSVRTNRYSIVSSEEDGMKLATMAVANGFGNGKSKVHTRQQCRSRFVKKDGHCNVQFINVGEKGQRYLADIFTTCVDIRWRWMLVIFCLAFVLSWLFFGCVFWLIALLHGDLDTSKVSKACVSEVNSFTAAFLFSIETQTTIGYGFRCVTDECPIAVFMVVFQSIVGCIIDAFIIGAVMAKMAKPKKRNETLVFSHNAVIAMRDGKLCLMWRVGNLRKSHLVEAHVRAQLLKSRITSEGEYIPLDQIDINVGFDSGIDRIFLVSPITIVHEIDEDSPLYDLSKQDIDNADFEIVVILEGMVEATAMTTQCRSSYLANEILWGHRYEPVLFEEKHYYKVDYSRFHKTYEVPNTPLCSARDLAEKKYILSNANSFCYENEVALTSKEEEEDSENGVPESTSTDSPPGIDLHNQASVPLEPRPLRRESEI
KCNK3 inh = human KCNK3 channel inhibitors, primary screen, CHO cells, FluxOR thallium flux, B-score; FluxOR fluorescence; stronger effect = lower value; B-score at 10 µM; actives 0.84% (n = 340,000); AID 602410, 2012;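 active = B-score under library mean minus 4 SD, starting fluorescence ratio at most library mean plus 5 SD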;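 also: more negative B-score means stronger inhibition of thallium flux through KCNK3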
hERG protect = hERG rescue from dofetilide block, primary screen, cell-based, CHO-hERG, FluxOR thallium flux, dofetilide IC70; dofetilide IC70 present; activation (rescue from dofetilide block), less the hit threshold, % at 10 µM; actives 0.51% (n = 310,000); AID 1511, 2009;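 active = activation above the mean of controls blocked by dofetilide plus 5 SD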;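 also: thallium influx through hERG after potassium depolarization seen as dye fluorescence rise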
KCNK9 inh = KCNK9 potassium channel inhibitors, primary screen, HEK293 cells, thallium flux; FluxOR thallium flux fluorescence; stronger effect = lower value; B-score at 10 µM; actives 1.2% (n = 310,000); AID 488922, 2010; Potassium channel subfamily K member 9 (Homo sapiens), Q9NPC2;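 active = ratio B-score over 3 SD below the library mean, with starting fluorescence within 5 SD of its mean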;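 also: negative B-score means less thallium flux so channel inhibition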
KCNK9 block conf = KCNK9 potassium channel inhibitors, confirmation, HEK293 cells, thallium flux, duplicate; shares compounds with KCNK9 inh; FluxOR thallium flux fluorescence; inhibition, % at 10 µM; actives 43% (n = 4,900);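 active = thallium signal inhibited by more than 5 SD of the compound-free buffer control wells, on both duplicate plates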;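 also: 0% = assay buffer control wells without compound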
Kir2-1 spec = mouse Kir2.1 channel inhibition, confirmation, selectivity assay for KCNK9 modulator project, cell-based, HEK293, thallium flux; shares compounds with KCNK9 inh; Kir2.1 cells, FluxOR thallium flux fluorescence; inhibition, % at 10 µM; actives 4% (n = 4,900); AID 492993, 2010;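 active = thallium signal drop more than 5 SD beyond the mean of the no-compound control wells, seen in both duplicate plates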;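 also: signal is fluorescence rise after thallium addition divided by baseline fluorescence; plate controls were assay buffer only for no effect and full block by chlorpromazine control for full effect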
KCNK9 uninduced = thallium flux in non-induced HEK293 cells, confirmation, counter-screen for KCNK9 inhibitor project, cell-based, second counter screen, non-induced KCNK9-HEK293. actives 40% (n = 4,900). AID 492997, 2010. FluxOR thallium flux. shares compounds with KCNK9 inh. inhibition, % at 10 µM;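 active = thallium signal drop beyond 5 SD of the untreated control mean, on both duplicate plates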;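 also: plate controls were buffer only IC0 wells for no effect and SID17386958 at its maximal inhibitory level for full effect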
KCNK3 confirm = retest of human KCNK3 channel inhibitors, confirmation, CHO cells, FluxOR thallium flux, triplicate. shares compounds with KCNK3 inh. FluxOR fluorescence; 0% buffer, 100% carvedilol maximal block. ratio percent of control, % at 10 µM. actives 99% (n = 2,400). AID 651638, 2012;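 active = ratio percent of control, averaged over triplicates, above buffer control mean plus 5 SD, cut at about 64% in these data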;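 also: ratio is the fluorescence rise from min to max over baseline after thallium stimulus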
KCNK3 uninduced = thallium flux inhibition in non-induced cells, primary screen, counter-screen for KCNK3 inhibitor project, cell-based, non-induced KCNK3 line, FluxOR thallium, triplicate; thallium flux ratio (lower = more inhibition) at 10 µM; actives 40% (n = 2,400); shares compounds with KCNK3 inh; non-induced KCNK3 parental cells; stronger effect = lower value;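 active = thallium flux ratio, averaged over three wells, more than 5 SD below the buffer control mean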;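 also: host cells are CHO cells without KCNK3 induction; ratio is peak minus trough fluorescence over baseline then normalized to buffer controls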
The depositor's hits bear a star; i = inactive; x = not tested or not shown. Rows were chosen to be rich in hits. Some 3.7% of all compounds tested hit in one or more screens of this group.

SMILES | KCNQ1 act | KCNQ1 inh | Kir21 inh | KCNK3 inh | hERG protect | KCNK9 inh | KCNK9 block conf | Kir2-1 spec | KCNK9 uninduced | KCNK3 confirm | KCNK3 uninduced
COc1ccc(S(=O)(=O)N2CCN(Cc3cccc(Cl)c3)CC2)cc1 | i | i | -0.12 | i | -2 | i | x | x | x | x | x
CCOC(=O)/C(C(=O)Nc1ccccc1Cl)=C1/NC(C)(C)Cc2ccccc21 | i | i | -0.03 | -9.1* | -7 | -10* | 38%* | i | 40%* | 116* | i
N#Cc1ccc(-c2cccnc2)nc1SCc1ccc(Cl)c(Cl)c1 | i | i | 3 | i | -4 | i | x | x | x | x | x
CN(CCCC1CCCC1)C(=O)c1cc(COc2ccc(F)cc2F)on1 | i | i | -1.6 | i | -13 | i | i | i | i | x | x
Cc1ccc(-c2nn(C(C)(C)C)c3ncnc(NS(=O)(=O)c4ccc([N+](=O)[O-])cc4)c23)cc1 | i | i | 0.85 | i | -11 | i | i | i | i | x | x
COC(=O)C1=C(C)N=C2SC(C)C(=O)N2C1c1cccc(F)c1 (stereo unspecified) | i | i | -1.9 | -12* | -7 | -13* | 74%* | i | 50%* | 102* | i
Cc1ccc(-c2nnn(CC(=O)N3CCCCC3)n2)o1 | i | i | 1.8 | i | -18 | i | x | x | x | x | x
CC(OC(=O)c1ccc(O)cc1)C(=O)Nc1cc(C(F)(F)F)ccc1Cl (stereo unspecified) | i | 6* | 0.46 | -9.8* | -21 | -11* | i | i | 48%* | 139* | 0.12*
O=C(c1ccc(Cl)nc1)c1cccs1 | i | i | -0.08 | x | -5 | i | x | x | x | x | x
O=C(NC1CCCCC1)c1cc2ccccc2cc1O | i | i | 0.14 | -9.4* | -13 | -12* | 26%* | i | i | 107* | i
Cc1cccc(C)c1NC(=O)c1ccc(-c2ccc(Cl)cc2Cl)o1 | i | 7* | -0.07 | -9* | -8 | -16* | 51%* | i | 38%* | 130* | 0.14*
O=C(OCC(=O)N(CCc1ccccc1)Cc1ccccc1)c1ccccc1O | i | 8* | -0.62 | -12* | -12 | -18* | 74%* | i | 39%* | 118* | i
CC(C)Oc1cccc(C(=O)C2CCCN(C(=O)c3ccnn3C)C2)c1 (stereo unspecified) | i | i | 1.1 | -10* | -13 | i | i | i | i | 98* | i
O=C(O)CCc1ccc(-c2ccccc2)n1-c1cccc(C(=O)O)c1 | i | i | -0.34 | i | -3 | i | x | x | x | x | x
CCc1c(C)nc2cc(-c3cc(OC)cc(OC)c3)nn2c1N1CCCC1 | i | i | 0.85 | -9.8* | -4 | -11* | 58%* | i | 26%* | 100* | i
COc1ccc(OCc2n(CC(=O)OC3CC(C)CCC3C(C)C)c3ccccc3[n+]2C)cc1 (stereo unspecified) | i | 10* | -9.9* | -10* | -37 | -14* | 70%* | 79%* | i | 112* | i
CNc1nc(-c2ccccc2)[n+](-c2ccc(C)cc2)s1 | i | i | -3.8 | i | -7 | i | x | x | x | x | x
O=c1nc(SCc2ccc(Cl)cc2)nc(-c2ccccc2)[nH]1 | i | i | -1.1 | i | -8 | i | i | i | i | x | x
Cc1cc(C(=O)OC(C)C(=O)Nc2nc(-c3ccccc3)cs2)c(C)o1 (stereo unspecified) | i | i | -0.07 | i | -8 | i | i | i | i | x | x
Cc1ccc(S(=O)(=O)N2[C@@H](c3cccc(Cl)c3)C(C(=O)O)=CC[C@H]2c2ccc(C(C)C)cc2)cc1 | x | x | x | i | x | x | x | x | x | x | x
COc1ccc(-c2noc(C3CCCN(C(=O)c4cccc(C)c4)C3)n2)cc1 (stereo unspecified) | i | i | -1 | i | -4 | i | i | i | i | x | x
COc1ccc(CN(C(=O)CSc2nnc(-c3c[nH]c4ccccc34)o2)c2ccc(F)cc2)cc1OC | i | i | -0.7 | -14* | -17 | -8.8* | i | i | i | 105* | 0.13*
Nc1cc(N)cc(C(=O)OCC(=O)Nc2cc(S(=O)(=O)N3CCCCC3)ccc2Cl)c1 | i | i | 1.1 | i | -2 | i | x | x | x | x | x
COc1ccc(Cl)cc1NC(=O)CN(C)Cc1cccs1 | i | i | 0.81 | -13* | -4 | -21* | 74%* | i | 50%* | 108* | i
Fc1ccc(C(c2nnnn2CCc2ccccc2)N2CCCc3ccccc32)cc1 (stereo unspecified) | i | i | -0.01 | -9.1* | -5 | -8.3* | 34%* | i | 36%* | 93* | 0.14*
Cc1cc(S(=O)(=O)NCC(C)C)ccc1OCC(=O)NCc1ccco1 | i | i | -0.07 | i | -3 | i | x | x | x | x | x
O=C(COc1ccc(Cl)cc1Cl)NCC1(N2CCOCC2)CCCCC1 | x | x | x | i | x | x | x | x | x | x | x
Cc1nc2c(-c3ccc(F)cc3)c(C)nn2c(C)c1CCC(=O)N1CCC(Cc2ccccc2)CC1 | i | i | 0.45 | -10* | -10 | -9.8* | i | i | 42%* | 115* | i
Cc1ccc(C(=O)C(C)OC(=O)Cn2[nH]c(=O)c3ccccc3c2=O)cc1C (stereo unspecified) | i | i | -1.7 | i | -13 | i | x | x | x | x | x
O=C(Nc1ccn(CC(=O)N2CCN(c3ccccn3)CC2)c(=O)n1)OCc1ccccc1 | x | x | x | i | x | x | x | x | x | x | x
